Assay results from ChEMBL document CHEMBL4177642, “Cyclic perylene diimide: Selective ligand for tetraplex DNA binding over double stranded DNA” (Bioorg Med Chem, 2017).
The source made the active and inactive calls. No cut-off for these calls is given here.

How the values were obtained:
Quadruplex DNA [1] = experiment: Binding affinity to human TA-core of telomeric sequence G-quadruplex DNA assessed as stabilization of antiparallel structure formation up to 4.5 uM in presence of Na+ by CD spectroscopic method; format: nucleic-acid assay
Quadruplex DNA [2] = experiment: Binding affinity to human TA-core of telomeric sequence G-quadruplex DNA assessed as stabilization of antiparallel structure formation up to 5 equiv by CD spectroscopic method; format: nucleic-acid assay
Calf thymus DNA [3] = experiment: Binding affinity to calf thymus duplex DNA assessed as change in the intensities of negative band formation at 280 nm up to 10 uM in presence of Na+ by CD spectroscopic method; format: ADME, nucleic-acid assay, Bos taurus; settings: cattle, 0.28 µM
[4] = test system: double-stranded DNA oligonucleotide dsOligo (synthetic); experiment: Binding affinity to synthetic duplex DNA oligonucleotide dsOligo assessed as change in melting temperature at 1.5 uM in presence of K+ by spectrophotometric analysis
Quadruplex DNA [5] = experiment: Binding affinity to human TA-core of telomeric sequence G-quadruplex DNA assessed as change in melting temperature at 1.5 uM in presence of K+ by spectrophotometric analysis; format: nucleic-acid assay
Procedure, shortened: (§1)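 Melting of 1.5 μM TA-core followed by CD at 288 nm in 50 mM Tris-HCl pH 7.4 with 20 mM KCl or 20 mM NaCl. Run without or with 1.5 μM ligand (1:1 ligand:DNA), heating at 60 °C/h, data every 0.5 °C, 1 cm cell.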

Calf thymus DNA [6] = experiment: Binding affinity to calf thymus duplex DNA assessed as hyperchromic shift at 550 nanometer at 5 uM in presence of 100 mM KCl by UV-vis spectrophotometric analysis relative to control; format: ADME, nucleic-acid assay, Bos taurus; settings: cattle
Procedure, shortened: (§2)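 Absorption spectra at 25 °C of 5.0 μM ligand in 50 mM Tris-HCl pH 7.4, 0.10 M KCl, titrated with TA-core (0–15.7 μM) or CT-DNA (0–323.4 μM; concentration in base pairs).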

[7] = Binding affinity to 27-mer DNA hairpin (unknown origin) at 100 uM in presence of K+ by isothermal titration calorimetric method
Quadruplex DNA [8] = experiment: Binding affinity to human TA-core of telomeric sequence G-quadruplex DNA assessed as change in enthalpy at 100 uM in presence of Na+ by isothermal titration calorimetric method; format: nucleic-acid assay
Procedure, shortened: (§3)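 ITC at 25 °C: TA-core (10 μM in cell) annealed 95 °C 10 min, cooled 1.0 °C/min to 25 °C, in 50 mM AcOK-AcOH pH 5.5 (K+ lines) or AcONa-AcOH pH 5.5 (Na+ lines). Ligand at 100 μM in same buffer injected repeatedly (1.96 μL each). Solutions degassed 10 min; data fitted to an independent-site model.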

Calf thymus DNA [9] = experiment: Binding affinity to calf thymus duplex DNA assessed as isosbestic point at 5 uM by UV-vis spectrophotometric analysis; format: ADME, nucleic-acid assay, Bos taurus; settings: cattle; procedure, shortened: as §2
Calf thymus DNA [10] = experiment: Binding affinity to calf thymus duplex DNA assessed as change in the intensities of negative band formation at 280 nm up to 10 uM in presence of K+ by CD spectroscopic method; format: ADME, nucleic-acid assay, Bos taurus; settings: cattle, 0.28 µM
Calf thymus DNA [11] = experiment: Binding affinity to calf thymus duplex DNA assessed as change in the intensities of negative band formation at 280 nm up to 10 uM by CD spectroscopic method; format: ADME, nucleic-acid assay, Bos taurus; settings: cattle, 0.28 µM
Quadruplex DNA [12] = experiment: Binding affinity to human TA-core of telomeric sequence G-quadruplex DNA assessed as stabilization of antiparallel G-quadruplex structure by measuring increase in intensities of negative band at 240 nanometer up to 7.5 uM in presence of K+ by CD spectroscopic method; format: nucleic-acid assay
Quadruplex DNA [13] = experiment: Binding affinity to human TA-core of telomeric sequence G-quadruplex DNA assessed as hypochromic shift at 500 nanometer at 5 uM in presence of 100 mM KCl by UV-vis spectrophotometric analysis relative to control; format: nucleic-acid assay; procedure, shortened: as §2
Quadruplex DNA [14] = experiment: Binding affinity to human TA-core of telomeric sequence G-quadruplex DNA assessed as change in entropy at 100 uM in presence of Na+ by isothermal titration calorimetric method; format: nucleic-acid assay; procedure, shortened: as §3
Quadruplex DNA [15] = experiment: Binding affinity to human TA-core of telomeric sequence G-quadruplex DNA assessed as isosbestic point at 5 uM in presence of 100 mM KCl by UV-vis spectrophotometric analysis; format: nucleic-acid assay; procedure, shortened: as §2
Quadruplex DNA [16] = experiment: Binding affinity to human TA-core of telomeric sequence G-quadruplex DNA assessed as change in enthalpy at 100 uM in presence of K+ by isothermal titration calorimetric method; format: nucleic-acid assay; procedure, shortened: as §3
[17] = Selectivity ratio of binding constant for human TA-core of telomeric sequence G-quadruplex DNA to binding conctant for calf thymus duplex DNA
Calf thymus DNA [18] = experiment: Binding affinity to calf thymus duplex DNA assessed as red shift at 500 nanometer at 5 uM in presence of 100 mM KCl by UV-vis spectrophotometric analysis; format: ADME, nucleic-acid assay, Bos taurus; settings: cattle; procedure, shortened: as §2
Quadruplex DNA [19] = experiment: Binding affinity to human TA-core of telomeric sequence G-quadruplex DNA assessed as red shift at 500 nanometer at 5 uM in presence of 100 mM KCl by UV-vis spectrophotometric analysis; format: nucleic-acid assay; procedure, shortened: as §2
[20] = Inhibition of telomerase (unknown origin) by TRAP assay; set-up: species or system Homo sapiens
Procedure, shortened: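 TRAP with a TRAPeze kit, using positive-control cell lysate (250 cells per reaction). Extension 30 °C 1 h, then 35 PCR cycles. Products run on 12.5% PAGE, GelStar-stained and analyzed per kit.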

Calf thymus DNA [21] = experiment: Binding affinity to calf thymus duplex DNA assessed as change in the intensities of positive band formation at 250 nm up to 10 uM by CD spectroscopic method; format: ADME, nucleic-acid assay, Bos taurus; settings: cattle, 0.25 µM
Quadruplex DNA [22] = experiment: Binding affinity to human TA-core of telomeric sequence G-quadruplex DNA assessed as stabilization of antiparallel G-quadruplex structure by measuring increase in intensities of positive band at 290 nanometer up to 7.5 uM in presence of K+ by CD spectroscopic method; format: nucleic-acid assay
[23] = test system: double-stranded DNA oligonucleotide dsOligo (synthetic); experiment: Binding affinity to synthetic duplex DNA oligonucleotide dsOligo assessed as increase in melting temperature at 3 to 4.5 uM in presence of K+ by spectrophotometric analysis
Quadruplex DNA [24] = experiment: Binding affinity to human TA-core of telomeric sequence G-quadruplex DNA assessed as hyperchromic shift at 550 nanometer at 5 uM in presence of 100 mM KCl by UV-vis spectrophotometric analysis relative to control; format: nucleic-acid assay; procedure, shortened: as §2
DNA = experiment: Binding affinity to Escherichia coli pUC19 duplex DNA assessed as unwinding of supercoiled DNA up to 40 uM after 1 hr in presence of human topoisomerase-1 by agarose gel electrophoresis; format: ADME, nucleic-acid assay
Procedure, shortened: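 pUC19 plasmid (0.025 μg/μL) preincubated 5 min at 37 °C with human Topo I (0.25 units/μL, 0.01% BSA) in 35 mM Tris-HCl pH 8.0, 72 mM KCl, 5 mM MgCl2, 5 mM DTT, 5 mM spermidine. Ligand then added and incubated 1 h at 37 °C. Stopped with SDS, proteinase K digested, phenol/chloroform extracted, run on 1% agarose, GelStar-stained.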

Quadruplex DNA [25] = experiment: Binding affinity to human TA-core of telomeric sequence G-quadruplex DNA assessed as change in entropy at 100 uM in presence of K+ by isothermal titration calorimetric method; format: nucleic-acid assay; procedure, shortened: as §3
Quadruplex DNA [26] = experiment: Binding affinity to human TA-core of telomeric sequence G-quadruplex DNA assessed as change in melting temperature at 1.5 uM in presence of Na+ by spectrophotometric analysis; format: nucleic-acid assay; procedure, shortened: as §1
Calf thymus DNA [27] = experiment: Binding affinity to calf thymus duplex DNA assessed as change in the intensities of positive band formation at 250 nm up to 10 uM in presence of K+ by CD spectroscopic method; format: ADME, nucleic-acid assay, Bos taurus; settings: cattle, 0.25 µM
[28] = Binding affinity to 27-mer DNA hairpin (unknown origin) at 100 uM in presence of Na+ by isothermal titration calorimetric method
Calf thymus DNA [29] = experiment: Binding affinity to calf thymus duplex DNA assessed as hypochromic shift at 500 nanometer at 5 uM in presence of 100 mM KCl by UV-vis spectrophotometric analysis relative to control; format: ADME, nucleic-acid assay, Bos taurus; settings: cattle; procedure, shortened: as §2
Calf thymus DNA [30] = experiment: Binding affinity to calf thymus duplex DNA assessed as change in the intensities of positive band formation at 250 nm up to 10 uM in presence of Na+ by CD spectroscopic method; format: ADME, nucleic-acid assay, Bos taurus; settings: cattle, 0.25 µM

O=C1CCCCCC(=O)NCCCN2CCN(CCCN3C(=O)c4ccc5c6ccc7c8c(ccc(c9ccc(c4c59)C3=O)c86)C(=O)N(CCCN3CCN(CCCN1)CC3)C7=O)CC2
Activity (Quadruplex DNA [1]): Active
Activity (Quadruplex DNA [2]): Active
Activity (Calf thymus DNA [3]): Not Active
deltaTm [4]: -1 °C
ΔTm (Quadruplex DNA [5]): 21 °C
Activity (Calf thymus DNA [6]): 29%
Activity [7]: inactive
deltaH (Quadruplex DNA [8]): -7.14 kcal/mol
Activity (Calf thymus DNA [9]): 520 nm
Activity (Calf thymus DNA [10]): Not Active
Activity (Calf thymus DNA [11]): Not Active
Activity (Quadruplex DNA [12]): Active
Activity (Quadruplex DNA [13]): 42%
-TdeltaS (Quadruplex DNA [14]): -1.7 kcal/mol
Activity (Quadruplex DNA [15]): 510 nm
deltaH (Quadruplex DNA [16]): -6.71 kcal/mol
Selectivity ratio [17]: 900
Activity (Calf thymus DNA [18]): 8 nm
Activity (Quadruplex DNA [19]): 13 nm
IC50 [20]: 240 nM
Activity (Calf thymus DNA [21]): Not Active
Activity (Quadruplex DNA [22]): Active
Activity [23]: Not Active
Activity (Quadruplex DNA [24]): 55%
Activity (DNA): Not Active
-TdeltaS (Quadruplex DNA [25]): -1.56 kcal/mol
ΔTm (Quadruplex DNA [26]): 14 °C
Activity (Calf thymus DNA [27]): Not Active
Activity [28]: inactive
Activity (Calf thymus DNA [29]): 50%
Activity (Calf thymus DNA [30]): Not Active
